{"source": "ChEMBL document CHEMBL4196021", "about": "“Targeting G-quadruplex DNA structures in the telomere and oncogene promoter regions by benzimidazole‒carbazole ligands” (Eur J Med Chem, 2018)", "key": {"Quadruplex DNA [1]": {"system": "Quadruplex DNA", "test": "Binding affinity to human c-Kit1 G-quadruplex DNA assessed as stabilization of parallel stranded topology after 5 mins in presence of KCl by CD spectroscopic method", "type": "nucleic-acid assay", "outline": "(§1)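 CD spectra of 5 µM G4 DNA in 10 mM Tris-HCl pH 7.4, 100 mM KCl, 0.1 mM EDTA, with or without ligand. Mixtures were heated 95 °C for 5 min and slowly cooled to room temperature. Recorded 200–400 nm at 25 °C, 100 nm/min, 2 s response, 1 cm cell; average of three scans.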"}, "Quadruplex DNA [2]": {"system": "Quadruplex DNA", "test": "Stabilization of c-Myc G-quadruplex DNA in human HeLa cells assessed as decrease in c-Myc mRNA level at 5 uM after 24 hrs by RT-PCR method relative to control", "type": "cell-based", "parameters": "scale not given: the % may be the effect or the level left", "outline": "(§2)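 HeLa cells exposed to increasing ligand concentrations (5 and 10 µM named) for 24 h, with DMSO-treated cells as control. Total RNA was extracted with TRI reagent and DNase I-treated. c-MYC and VEGF transcripts were quantified by qRT-PCR, normalized to GAPDH, and expressed as relative fold change.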"}, "Quadruplex DNA [3]": {"system": "Quadruplex DNA", "test": "Binding affinity to human c-Myc G-quadruplex DNA assessed as stabilization of parallel stranded topology after 5 mins in presence of KCl by CD spectroscopic method", "type": "nucleic-acid assay", "outline": "as §1"}, "Quadruplex DNA [4]": {"system": "Quadruplex DNA", "test": "Binding affinity to human VEGF G-quadruplex DNA at 0.6 uM after 5 mins in presence of KCl by fluorescence spectroscopic method", "type": "nucleic-acid assay", "outline": "(§3)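 Fluorescence titration at 25 °C with 0.6 µM ligand in 10 mM Tris-HCl pH 7.4, 100 mM KCl, 0.1 mM EDTA. Preformed G4 DNA was added stepwise, with 5 min incubation before each spectrum. Excitation 330 nm; emission 350–550 nm, slit 5 nm.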"}, "Quadruplex DNA [5]": {"system": "Quadruplex DNA", "test": "Binding affinity to human Bcl2 G-quadruplex DNA assessed as change in melting temperature in presence of KCl by CD spectroscopic method", "type": "nucleic-acid assay", "outline": "(§4)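 CD melting of 5 µM G4 DNA in 10 mM Tris-HCl pH 7.4, 25 mM KCl, 0.1 mM EDTA. Ligand was present during folding (heating, slow cooling). Spectra 200–400 nm over 20–96 °C in 2 °C steps, buffer blank subtracted. Tm was taken from normalized ellipticity at the positive maximum (262 nm for promoter G4s). ΔTm = ligand-bound minus DNA alone; average of two independent experiments.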"}, "Quadruplex DNA [6]": {"system": "Quadruplex DNA", "test": "Induction of conformational changes in human telomeric G-quadruplex DNA assessed as inversion from potassium ion stabilized hybrid type mixed parallel/antiparallel G-quadruplex to stable telomere parallel-stranded G-quadruplex after 5 mins in presence of KCl by CD spectroscopic method", "type": "nucleic-acid assay", "outline": "as §1"}, "Quadruplex DNA [7]": {"system": "Quadruplex DNA", "test": "Stabilization of c-Myc G-quadruplex DNA in human HeLa cells assessed as decrease in c-Myc mRNA level at 10 uM after 24 hrs by RT-PCR method relative to control", "type": "cell-based", "parameters": "scale not given: the % may be the effect or the level left", "outline": "as §2"}, "Quadruplex DNA [8]": {"system": "Quadruplex DNA", "test": "Binding affinity to human telomeric G-quadruplex DNA assessed as change in melting temperature in presence of KCl by CD spectroscopic method", "type": "nucleic-acid assay", "outline": "as §4"}, "Quadruplex DNA [9]": {"target": "Quadruplex DNA", "test": "Displacement of thiazole orange from human c-Myc G-quadruplex DNA after 5 mins in presence of KCl by fluorescence assay", "type": "nucleic-acid assay", "outline": "(§5)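 Thiazole orange displacement from a G4 DNA–TO complex (1 µM TO + 0.5 µM G4 DNA) in 10 mM Tris-HCl pH 7.4, 100 mM KCl, 0.1 mM EDTA. Ligand was added in increasing steps, with 5 min incubation each. Fluorescence read at ex 501/em 531 nm; % displacement = 100 − (Ft/F0 × 100). DC50 is the ligand concentration giving 50% displacement, read from plots; average of two independent experiments.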"}, "Quadruplex DNA [10]": {"target": "Quadruplex DNA", "test": "Displacement of thiazole orange from human c-Kit2 G-quadruplex DNA after 5 mins in presence of KCl by fluorescence assay", "type": "nucleic-acid assay", "outline": "as §5"}, "Quadruplex DNA [11]": {"system": "Quadruplex DNA", "test": "Stabilization of c-Myc G-quadruplex DNA in human HeLa cells assessed as decrease in c-Myc mRNA level after 24 hrs by RT-PCR method", "type": "cell-based", "outline": "as §2"}, "Quadruplex DNA [12]": {"system": "Quadruplex DNA", "test": "Binding affinity to human c-Kit2 G-quadruplex DNA at 0.6 uM after 5 mins in presence of KCl by fluorescence spectroscopic method", "type": "nucleic-acid assay", "outline": "as §3"}}, "note": "Activity calls are given as the source filed them. The calls are words filed in the database; no cut-off is given here."}
{"smiles": "CN(C)CCCCn1c2ccc(-c3nc4ccc(N5CCN(CCO)CC5)cc4[nH]3)cc2c2cc(-c3nc4ccc(N5CCN(CCO)CC5)cc4[nH]3)ccc21", "values": [{"measurement": "Activity", "setting": "Quadruplex DNA [1]", "value": "Active"}, {"measurement": "Activity", "setting": "Quadruplex DNA [2]", "value": 49, "unit": "%"}, {"measurement": "Activity", "setting": "Quadruplex DNA [3]", "value": "Active"}, {"measurement": "Activity", "setting": "Quadruplex DNA [4]", "value": "Active"}, {"measurement": "ΔTm", "setting": "Quadruplex DNA [5]", "value": 9.54, "unit": "°C"}, {"measurement": "Activity", "setting": "Quadruplex DNA [6]", "value": "Active"}, {"measurement": "Activity", "setting": "Quadruplex DNA [7]", "value": 71, "unit": "%"}, {"measurement": "ΔTm", "setting": "Quadruplex DNA [8]", "value": 21.3, "unit": "°C"}, {"measurement": "DC50", "setting": "Quadruplex DNA [9]", "value": 830, "unit": "nM"}, {"measurement": "DC50", "setting": "Quadruplex DNA [10]", "value": 650, "unit": "nM"}, {"measurement": "Activity", "setting": "Quadruplex DNA [11]", "value": "Dose-dependent effect"}, {"measurement": "Activity", "setting": "Quadruplex DNA [12]", "value": "Active"}]}
